# In ChEMBL document CHEMBL2177067 (J Med Chem, 2012):
# Experiments:
# [1] = Selectivity index, ratio of CC50 for human HeLa cells to MIC for Staphylococcus aureus ATCC 25923; assay type: functional
# Method in brief: (§1)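 Selectivity index is HeLa CC50 (MTS assay) divided by the bacterial MIC.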
# HeLa = experiment: Cytotoxicity against human HeLa cells by MTS assay; assay type: cell-based
# [2] = Selectivity index, ratio of CC50 for human HeLa cells to MIC for Bacillus anthracis; assay type: functional; method in brief: as §1
# Staphylococcus aureus [3] = experiment: Antibacterial activity against Staphylococcus aureus ATCC 25923 by broth microdilution method in presence of reserpine; assay type: functional
# Staphylococcus aureus [4] = experiment: Antibacterial activity against Staphylococcus aureus ATCC 25923 by broth microdilution method; assay type: functional
# Bacillus anthracis = experiment: Antibacterial activity against Bacillus anthracis by broth microdilution method; assay type: functional
# [5] = Inhibition of Staphylococcus aureus ATCC 25923 replicative DnaB helicase-mediated ATP-dependent dissociation of Hel-5'FAM:Hel-3'BHQ by FRET assay
# Method in brief: (§2)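 Unwinding was read by FRET as helicase-driven, ATP-dependent dissociation of annealed Hel-5′FAM and Hel-3′BHQ oligonucleotides, one fluorescent and the other quencher-labelled. The replicative helicases were prepared as described earlier.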
# Replicative DNA helicase = molecular target: T1, Replicative DNA helicase (Bacillus anthracis, UniProt A0A6L8Q2B7); experiment: Inhibition of Bacillus anthracis Sterne 34F2 replicative DNA helicase-mediated ATP-dependent dissociation of Hel-5'FAM:Hel-3'BHQ by FRET assay; set-up: species or system Bacillus anthracis str. Sterne; method in brief: as §2
# T1 sequence (A0A6L8Q2B7 whole entry): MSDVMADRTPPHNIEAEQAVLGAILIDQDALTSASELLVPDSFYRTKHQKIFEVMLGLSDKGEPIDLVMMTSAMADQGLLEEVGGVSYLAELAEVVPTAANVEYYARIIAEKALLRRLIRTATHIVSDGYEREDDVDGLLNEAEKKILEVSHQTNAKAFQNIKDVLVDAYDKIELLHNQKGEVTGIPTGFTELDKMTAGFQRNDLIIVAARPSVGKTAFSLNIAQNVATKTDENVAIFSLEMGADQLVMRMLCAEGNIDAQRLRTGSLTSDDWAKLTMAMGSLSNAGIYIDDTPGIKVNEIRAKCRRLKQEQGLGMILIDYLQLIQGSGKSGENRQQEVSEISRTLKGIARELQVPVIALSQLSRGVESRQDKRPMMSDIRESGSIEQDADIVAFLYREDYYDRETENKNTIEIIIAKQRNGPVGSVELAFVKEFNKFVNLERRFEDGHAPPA
Structure (SMILES),Selectivity Index [1],CC50 (HeLa),Selectivity Index [2],MIC (Staphylococcus aureus [3]),MIC (Staphylococcus aureus [4]),MIC (Bacillus anthracis),IC50 [5],IC50 (Replicative DNA helicase)
Cc1c(CCC(=O)O)c(=O)oc2c(C)c(OCc3c4ccccc4cc4ccccc34)ccc12,0.4,8.3 µM,3.3,50 µM,20 µM,2.5 µM,8.3 µM,7.2 µM
Cc1c(CCC(=O)O)c(=O)oc2c(C)c(OCc3ccc(-c4ccc(F)cc4)cc3)ccc12,6.4,19.2 µM,>24,–,3 µM,< 0.8 µM,3.7 µM,5.1 µM
Cc1c(OCc2ccc(-c3ccccc3)cc2)ccc2cc(CCC(=O)O)c(=O)oc12,2.5,> 100 µM,>40,> 100 µM,> 100 µM,–,14 µM,21 µM
CCc1c(OCc2ccc(-c3ccccc3)cc2)ccc2c(C)c(CCC(=O)O)c(=O)oc12,8.4,42 µM,34,–,5 µM,1.25 µM,–,2 µM
C#CCOc1ccc2c(C)c(CCC(=O)O)c(=O)oc2c1C,–,–,–,–,–,–,> 100 µM,> 100 µM
Cc1c(CCC(=O)O)c(=O)oc2c(C)c(OCc3cccc(-c4ccccc4)c3)ccc12,0.3,5.6 µM,9,–,20 µM,0.625 µM,6 µM,7.5 µM
Cc1c(CCC(=O)O)c(=O)oc2c(C)c(OCc3ccc(-c4ccccc4C#N)cc3)ccc12,7.8,19.5 µM,15.6,–,2.5 µM,1.25 µM,4.6 µM,3.8 µM
Cc1c(CCC(=O)O)c(=O)oc2c(C)c(OCc3ccc(-c4ccc(F)cc4F)cc3)ccc12,–,–,–,–,> 100 µM,> 100 µM,4.9 µM,9 µM
CC(=O)NCCNC(=O)CCc1c(C)c2ccc(OCc3ccc(-c4ccccc4)cc3)c(C)c2oc1=O,–,–,–,–,–,–,> 100 µM,> 100 µM
Cc1c(CCC(=O)O)c(=O)oc2cc(OCc3ccccc3-c3ccccc3)ccc12,0.6,7.8 µM,1.6,–,12.5 µM,5 µM,12 µM,19 µM
Cc1c(CCC(=O)O)c(=O)oc2cc(OCc3ccc(-c4ccccc4)cc3)ccc12,6.8,21.2 µM,8.5,–,3.12 µM,2.5 µM,6 µM,9.7 µM
Cc1c(CCCC(=O)O)c(=O)oc2c(C)c(OCc3ccc(-c4ccccc4)cc3)ccc12,<0.8,31 µM,25,> 100 µM,> 100 µM,1.25 µM,2.2 µM,2 µM
Cc1c(CCC(=O)O)c(=O)oc2c(C)c(OCc3ccccc3-c3ccccc3)ccc12,0.4,4.4 µM,1.8,–,10 µM,2.5 µM,9 µM,10.2 µM
Cc1c(CCC(=O)O)c(=O)oc2c(C)c(OCc3ccc4ccccc4c3)ccc12,<1,38 µM,7.6,> 100 µM,> 100 µM,5 µM,8 µM,9 µM
Cc1c(CCC(=O)O)c(=O)oc2c(C)c(OCc3cccc4ccccc34)ccc12,<0.06,–,0.09,–,> 100 µM,65 µM,–,–
